pKB data for 33 compounds are collected here from ChEMBL document CHEMBL1125417, “Development of a series of phenyltetrazole leukotriene D4 (LTD4) receptor antagonists” (J Med Chem, 1992).

Molecules are shown by their SMILES. Active and inactive are the calls of the source. The rule behind the calls is not given here.

Assay [1] has as its system Cysteinyl leukotriene receptor 1 (Cavia porcellus). Briefly: Antagonist activity tested against Cysteinyl leukotriene D4 receptor.
In assay [2] the target is T1, Cysteinyl leukotriene receptor 1 (Cavia porcellus) (UniProt Q2NNR5).
T1 sequence (whole entry): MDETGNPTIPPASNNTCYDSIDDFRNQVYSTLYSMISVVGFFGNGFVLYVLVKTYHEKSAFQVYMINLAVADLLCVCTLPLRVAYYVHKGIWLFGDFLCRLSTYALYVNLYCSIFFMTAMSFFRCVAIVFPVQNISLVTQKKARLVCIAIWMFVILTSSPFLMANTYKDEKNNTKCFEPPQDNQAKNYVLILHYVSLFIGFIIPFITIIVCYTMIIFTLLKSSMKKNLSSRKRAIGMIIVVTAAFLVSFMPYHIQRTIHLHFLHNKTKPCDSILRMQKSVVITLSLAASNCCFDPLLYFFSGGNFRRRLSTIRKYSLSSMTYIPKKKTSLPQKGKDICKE
Put plainly: Antagonistic activity against leukotriene D4 (LTD4) receptor. It is filed as functional. In a few lines:
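Isolated tissue strips in baths of physiological salt solution (mM: NaCl 118.2, NaHCO₃ 24.8, dextrose 10.0, Ca²⁺ 1.2) at 37 °C, gassed with 95% O₂/5% CO₂, under 0.5 g resting tension. Cumulative LTD₄ concentration–response curves were recorded. Each antagonist was in contact with the tissue for 30 min before the final LTD₄ curve.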

In assay [1], `O=C(O)c1ccccc1Cn1nnc(-c2cccc(CSc3ccc4ccccc4n3)c2)n1` displayed a pKB of 7.02. Turning to `CCCCCCCCCCOc1ccc(-c2nnn(CCCCc3nnn[nH]3)n2)cc1`, the pKB in assay [2] was found to be 5.09. In assay [1], `c1ccc(CCOc2ccc(-c3nnn(CCCCc4nnn[nH]4)n3)cc2)cc1` gave a pKB of 6.51.

In assay [2], `c1ccc2nc(COc3ccc(-c4nnn(CCCCc5nnn[nH]5)n4)cc3)ccc2c1` returned a pKB of 6.68. In assay [1], `c1ccc(CCCCOc2ccc(-c3nnn(CCCCCCCCc4nnn[nH]4)n3)cc2)cc1` registered a pKB of 5.7. Still for that read-out and setting: in the case of `c1ccc(CCCCOc2ccc(-c3nnnn3CCCCc3nnn[nH]3)cc2)cc1` it was 6.31; in that of `O=C(O)c1ccccc1Cn1nnc(-c2ccc(CSc3ccc4ccccc4n3)cc2)n1`, 5.87; in that of `O=C(O)c1cccc(Cn2nnc(-c3cccc(CSc4ccc5ccccc5n4)c3)n2)c1`, 5.62. Still for that read-out and setting: in the case of `c1ccc(CCCCOc2ccc(-c3nnn(CCCCCCCc4nnn[nH]4)n3)cc2)cc1` it was 5.96; in that of `c1ccc(CCCCOc2ccc(-c3nnn(CCCCc4nnn[nH]4)n3)cc2)cc1`, 6.91; in that of `c1cc(-c2nnn(CCCCc3nnn[nH]3)n2)ccc1OCCCCc1nn[nH]n1`, “inactive”.

On to `c1ccc(CCCCCOc2ccc(-c3nnn(CCCCc4nnn[nH]4)n3)cc2)cc1`, for which the pKB in assay [1] was determined as 5.9. Turning to `c1ccc2oc(COc3ccc(-c4nnn(CCCCc5nnn[nH]5)n4)cc3)cc2c1`, the pKB in assay [2] was 6.36. Compound `NC(=O)CCCCn1nnc(-c2ccc(OCCCCc3ccccc3)cc2)n1` showed a pKB in assay [2] of 5.41.

Take `O=C(O)CCCCn1nnc(-c2ccc(OCCCCc3ccccc3)cc2)n1`: the pKB in assay [2] came out at 5.97.

`c1ccc(CCCCOc2cccc(-c3nnn(CCCCc4nnn[nH]4)n3)c2)cc1` gave a pKB in assay [1] of 5.38. The same measure, in the same setting: in the case of `O=C(O)c1cccc(Cn2nnnc2-c2cccc(CSc3ccc4ccccc4n3)c2)c1` it was 6.2; in that of `c1ccc(CCCCOc2ccc(-c3nnn(CCCCCCc4nnn[nH]4)n3)cc2)cc1`, 6.24. In turn, `FC(F)(F)CCCCCCCOc1ccc(-c2nnn(CCCCc3nnn[nH]3)n2)cc1` gave a pKB in assay [2] of 5.43. `c1cc(CSc2ccc3ccccc3n2)cc(-c2nnn(CCCCc3nnn[nH]3)n2)c1` came in with a pKB in assay [1] of 6.57. On to `Cc1ccccc1S(=O)(=O)NC(=O)CCCCn1nnc(-c2ccc(OCCCCc3ccccc3)cc2)n1`, for which the pKB in assay [1] came out at 5.92. The same measure, in the same setting: the same measure for `Cc1ccccc1S(=O)(=O)NC(=O)NC(=O)CCCCn1nnc(-c2ccc(OCCCCc3ccccc3)cc2)n1`: 5.86; for `c1ccc(CCCCn2nnc(-c3ccc(OCCCCc4nnn[nH]4)cc3)n2)cc1`: 5.8. The same measure, in the same setting: in the case of `O=C(O)c1ccc(Cn2nnc(-c3cccc(CSc4ccc5ccccc5n4)c3)n2)cc1` it was 5.88.

Consider `c1ccc(CCCCOc2ccc(-c3nnn(CCCCCc4nnn[nH]4)n3)cc2)cc1`, for which the pKB in assay [2] was 6.54. In assay [1], `c1ccc(CCCCOc2ccc(-c3nn[nH]n3)cc2)cc1` showed a pKB of 5.92. The same measure, in the same setting: the same measure for `CCCOc1ccc(-c2nnn(CCCCc3nnn[nH]3)n2)cc1`: 5.52. In turn, `c1ccc(CCCCOc2ccc(-c3nnn(CCCc4nnn[nH]4)n3)cc2)cc1` had a pKB in assay [2] of 6.86.

The compound `c1ccc(CCCOc2ccc(-c3nnn(CCCCc4nnn[nH]4)n3)cc2)cc1` had a pKB in assay [1] of 6.79. Same read-out and setting: the same measure for `N#CNC(=O)CCCCn1nnc(-c2ccc(OCCCCc3ccccc3)cc2)n1`: 6.1. Turning to `FC(F)(F)CCCCCOc1ccc(-c2nnn(CCCCc3nnn[nH]3)n2)cc1`, in assay [2], the pKB was 5.82.

In turn, `FC(F)(F)CCCCOc1ccc(-c2nnn(CCCCc3nnn[nH]3)n2)cc1` gave a pKB in assay [1] of 5.92. For `c1ccc(CCCCCCOc2ccc(-c3nnn(CCCCc4nnn[nH]4)n3)cc2)cc1`, the pKB in assay [2] is 5.83.
